Active and inactive are the calls of the source.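 How the source made its calls: active means response above about half the acetylcholine maximum when tested at 10 µM with a low acetylcholine dose; inactive means response below half the acetylcholine maximum.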
Target: Muscarinic acetylcholine receptor M1 (Rattus norvegicus) (UniProt P08482)
Experiment: rat M1 positive allosteric modulators, single dose, ACh EC20, CHO cells (AID 2626)
Conditions: CHO rM1 cells, calcium response with ACh EC20; at 10 µM; hits give high values
In short: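 System – CHO cells with rat M1 receptor · Probe or stimulus – acetylcholine near EC20 · Measure – enhancement of acetylcholine response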

Muscarinic acetylcholine receptor M1 (Rattus norvegicus), sequence (P08482 whole entry, looked up): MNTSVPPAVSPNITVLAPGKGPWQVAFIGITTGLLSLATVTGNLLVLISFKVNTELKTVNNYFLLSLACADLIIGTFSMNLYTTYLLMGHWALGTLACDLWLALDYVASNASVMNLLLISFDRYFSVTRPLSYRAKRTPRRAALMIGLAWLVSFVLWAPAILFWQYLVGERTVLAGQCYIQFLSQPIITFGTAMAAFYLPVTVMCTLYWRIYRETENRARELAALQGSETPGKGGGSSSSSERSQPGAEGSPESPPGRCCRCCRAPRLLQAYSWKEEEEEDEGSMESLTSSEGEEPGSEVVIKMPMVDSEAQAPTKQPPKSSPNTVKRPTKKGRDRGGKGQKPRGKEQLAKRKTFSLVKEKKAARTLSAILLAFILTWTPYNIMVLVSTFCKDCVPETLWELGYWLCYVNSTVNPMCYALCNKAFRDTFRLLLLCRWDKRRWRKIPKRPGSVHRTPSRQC

Structure (SMILES) | % of ACh max response (PAM)
Cc1cc(NC(=O)CS(=O)(=O)c2cn(Cc3ccc4c(c3)OCO4)c3ccccc23)no1 | 35.8% (inactive)
Cc1cc(NC(=O)CS(=O)(=O)c2cn(Cc3cccc(-c4cnn(CC(C)C)c4)c3)c3ccccc23)no1 | 24.4% (inactive)
Cc1cc(NC(=O)CS(=O)(=O)c2cn(Cc3cccc(-c4ccc(N5CCNCC5)nc4)c3)c3ccccc23)no1 | 43.6% (inactive)
Cc1cc(NC(=O)CSc2cn(Cc3ccccc3Cl)c3ccccc23)no1 | 26.7% (inactive)
Cc1cc(NC(=O)CSc2c[nH]c3ccccc23)no1 | 28.8% (inactive)
Cc1cc(NC(=O)CS(=O)(=O)c2c[nH]c3ccccc23)no1 | 29% (inactive)
Cc1cc(NC(=O)CS(=O)c2cn(Cc3cccc(Cl)c3)c3ccccc23)no1 (stereo not drawn) | 72.4%
Cc1cc(NC(=O)C(Cc2ccc(OC(F)(F)F)cc2)S(=O)(=O)c2cn(Cc3ccc(OC(F)(F)F)cc3)c3ccccc23)no1 (stereo not drawn) | 28.7% (inactive)
CS(=O)(=O)c1cn(Cc2ccccc2Cl)c2ccccc12 | 26.3% (inactive)
Cc1cc(NC(=O)C(C)S(=O)(=O)c2cn(Cc3cc(Br)cc(Br)c3)c3ccccc23)no1 (stereo not drawn) | 17.7% (inactive)
Cc1cc(NC(=O)CS(=O)(=O)c2cn(Cc3cccc(-c4ccc(N5CCOCC5)nc4)c3)c3ccccc23)no1 | 18.5% (inactive)
Cc1cc(NC(=O)CS(=O)(=O)c2cn(Cc3cccc(-c4ccc(N5CCCC5)nc4)c3)c3ccccc23)no1 | 33.3% (inactive)
Cc1cc(NC(=O)C(Cc2cccc(Cl)c2)S(=O)(=O)c2cn(Cc3cccc(Cl)c3)c3ccccc23)no1 (stereo not drawn) | 42.1% (inactive)
Cc1cc(NC(=O)CS(=O)(=O)c2cn(Cc3cc(Br)cc(Br)c3)c3ccccc23)no1 | 12.7% (inactive)
Cc1cc(NC(=O)CSc2cn(Cc3cccc(Br)c3)c3ccccc23)no1 | 26.9% (inactive)
Cc1cc(NC(=O)C(Cc2ccc(F)cc2F)S(=O)(=O)c2cn(Cc3ccc(F)cc3F)c3ccccc23)no1 (stereo not drawn) | 38.5% (inactive)

Next, values leading:

% of ACh max response (PAM) | Structure (SMILES)
13.9% (inactive) | O=C(CS(=O)(=O)c1cn(Cc2cc(Br)ccc2F)c2ccccc12)Nc1ccccc1
51.6% | Cc1cc(NC(=O)CS(=O)(=O)c2cn(Cc3ccc(F)cc3F)c3ccccc23)no1
24% (inactive) | Cc1cc(NC(=O)CS(=O)(=O)c2cn(Cc3ccc(F)c(Br)c3)c3ccccc23)no1
30.6% (inactive) | COc1ccccc1Cn1cc(S(=O)(=O)CC(=O)Nc2cc(C)on2)c2ccccc21
30.8% (inactive) | Cc1cc(NC(=O)CS(=O)(=O)c2cn(Cc3ccc(Cl)cc3)c3ccccc23)no1
19.7% (inactive) | Cc1cc(NC(=O)C(C)S(=O)(=O)c2cn(Cc3cc(Br)ccc3F)c3ccccc23)no1 (stereo not drawn)
26.4% (inactive) | Cc1cc(NC(=O)CS(=O)(=O)c2cn(Cc3cccc(-c4ccc(Cl)nc4)c3)c3ccccc23)no1
7.5% (inactive) | COC(=O)CS(=O)(=O)c1cn(Cc2cc(Br)ccc2F)c2ccccc12
52.7% | Cc1cc(NC(=O)CS(=O)(=O)c2cn(Cc3cccc(C#N)c3)c3ccccc23)no1
52.9% | Cc1cc(NC(=O)CS(=O)(=O)c2cn(Cc3ccccc3F)c3ccccc23)no1
30.4% (inactive) | Cc1cc(NC(=O)CS(=O)(=O)c2cn(Cc3ccc(C(F)(F)F)cc3)c3ccccc23)no1
41.2% (inactive) | Cc1cc(NC(=O)CS(=O)(=O)c2cn(Cc3ccc(F)nc3)c3ccccc23)no1
27.7% (inactive) | Cc1cc(NC(=O)CS(=O)(=O)c2cn(Cc3ccc(Br)cc3F)c3ccccc23)no1
18.1% (inactive) | O=C(O)CS(=O)(=O)c1cn(Cc2cc(Br)ccc2F)c2ccccc12
44.5% (inactive) | Cc1cc(NC(=O)C(Cc2ccccc2F)S(=O)(=O)c2cn(Cc3ccccc3F)c3ccccc23)no1 (stereo not drawn)
28.7% (inactive) | Cc1cc(NC(=O)CS(=O)(=O)c2cn(Cc3ccc(OC(F)(F)F)cc3)c3ccccc23)no1
54.8% | COc1ccc(Cn2cc(S(=O)(=O)CC(=O)Nc3cc(C)on3)c3ccccc32)cc1
